# From ChEMBL document CHEMBL1221342, “Synthesis and in vitro antitumor activity of new 4,5-dihydropyrazole derivatives” (Bioorg Med Chem, 2010)
# Experiments:
# Type in all cases: functional
# NCI-H460 = assay: Growth inhibition of human NCI-H460 cells after 48 hrs by SRB assay; settings: NCI-H460, 48 h; for TGI: read-out: pTGI (converted)
# Method in brief: (§1)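 NCI 60-cell-line screen. Cells grown in RPMI1640 with 5% fetal calf serum and 2 mM L-glutamine, with inoculum density set by cell line. Preincubated 24 h, then given compound in DMSO at 10^-4 to 10^-8 M (five 10-fold steps) for 48 h continuous exposure. Growth measured by SRB protein assay. GI50, TGI and LC50 reported as –log molar.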
# SR = assay: Growth inhibition of human SR cells after 48 hrs by SRB assay; settings: for TGI: read-out: pTGI (converted); method in brief: as §1
# SF-539 = assay: Growth inhibition of human SF539 cells after 48 hrs by SRB assay; settings: SF-539, 48 h; for TGI: read-out: pTGI (converted); method in brief: as §1
# SK-MEL-28 = assay: Growth inhibition of human SK-MEL-28 cells after 48 hrs by SRB assay; settings: SK-MEL-28, 48 h; method in brief: as §1
# NCI-H322M = assay: Growth inhibition of human NCI-H322M cells after 48 hrs by SRB assay; settings: for TGI: read-out: pTGI (converted); method in brief: as §1
# MCF7 = assay: Growth inhibition of human MCF7 cells after 48 hrs by SRB assay; settings: MCF7, 48 h; for TGI: read-out: pTGI (converted); method in brief: as §1
# SK-OV-3 = assay: Growth inhibition of human SKOV3 cells after 48 hrs by SRB assay; settings: SK-OV-3, 48 h; for TGI: read-out: pTGI (converted); method in brief: as §1
# SK-MEL-5 = assay: Growth inhibition of human SK-MEL-5 cells after 48 hrs by SRB assay; settings: SK-MEL-5, 48 h; for TGI: read-out: pTGI (converted); method in brief: as §1
# TK-10 = assay: Growth inhibition of human TK10 cells after 48 hrs by SRB assay; settings: TK-10, 48 h; for TGI: read-out: pTGI (converted); method in brief: as §1
# EKVX = assay: Growth inhibition of human EKVX cells after 48 hrs by SRB assay; settings: for TGI: read-out: pTGI (converted); method in brief: as §1
# HCC 2998 = assay: Growth inhibition of human HCC2998 cells after 48 hrs by SRB assay; settings: HCC 2998, 48 h; for TGI: read-out: pTGI (converted); method in brief: as §1
# [1] = Growth inhibition of human Hs 578T cells after 48 hrs by SRB assay; settings: for TGI: read-out: pTGI (converted); method in brief: as §1
# SK-MEL-2 = assay: Growth inhibition of human SK-MEL-2 cells after 48 hrs by SRB assay; settings: SK-MEL-2, 48 h; for TGI: read-out: pTGI (converted); method in brief: as §1
# PC-3 = assay: Growth inhibition of human PC3 cells after 48 hrs by SRB assay; settings: PC-3, 48 h; for TGI: read-out: pTGI (converted); method in brief: as §1
# HCT-15 = assay: Growth inhibition of human HCT15 cells after 48 hrs by SRB assay; settings: HCT-15, 48 h; for TGI: read-out: pTGI (converted); method in brief: as §1
# M14 = assay: Growth inhibition of human M14 cells after 48 hrs by SRB assay; settings: M14, 48 h; method in brief: as §1
# OVCAR-4 = assay: Growth inhibition of human OVCAR4 cells after 48 hrs by SRB assay; settings: OVCAR-4, 48 h; for TGI: read-out: pTGI (converted); method in brief: as §1
# Malme-3M = assay: Growth inhibition of human MALME-3M cells after 48 hrs by SRB assay; settings: for TGI: read-out: pTGI (converted); method in brief: as §1
# SNB-75 = assay: Growth inhibition of human SNB75 cells after 48 hrs by SRB assay; settings: SNB-75, 48 h; for TGI: read-out: pTGI (converted); method in brief: as §1
# RXF 393 = assay: Growth inhibition of human RXF393 cells after 48 hrs by SRB assay; settings: RXF 393, 48 h; method in brief: as §1
# UACC-62 = assay: Growth inhibition of human UACC62 cells after 48 hrs by SRB assay; settings: UACC-62, 48 h; for TGI: read-out: pTGI (converted); method in brief: as §1
# U-251 = assay: Growth inhibition of human U251 cells after 48 hrs by SRB assay; settings: U-251, 48 h; for TGI: read-out: pTGI (converted); method in brief: as §1
# UO-31 = assay: Growth inhibition of human UO31 cells after 48 hrs by SRB assay; settings: UO-31, 48 h; for TGI: read-out: pTGI (converted); method in brief: as §1
# OVCAR-3 = assay: Growth inhibition of human OVCAR-3 cells after 48 hrs by SRB assay; settings: OVCAR-3, 48 h; for TGI: read-out: pTGI (converted); method in brief: as §1
# NCI/ADR-RES = assay: Growth inhibition of human NCI/ADR-RES cells after 48 hrs by SRB assay; settings: for TGI: read-out: pTGI (converted); method in brief: as §1
# [2] = Growth inhibition of human […] cells after 48 hrs by SRB assay; settings: for TGI: read-out: pTGI (converted); method in brief: as §1
# 786-0 = assay: Growth inhibition of human 786-0 cells after 48 hrs by SRB assay; settings: 786-0, 48 h; for TGI: read-out: pTGI (converted); method in brief: as §1
# CAKI-1 = assay: Growth inhibition of human Caki1 cells after 48 hrs by SRB assay; settings: CAKI-1, 48 h; for TGI: read-out: pTGI (converted); method in brief: as §1
# OVCAR-8 = assay: Growth inhibition of human OVCAR8 cells after 48 hrs by SRB assay; settings: OVCAR-8, 48 h; for TGI: read-out: pTGI (converted); method in brief: as §1
# HOP-62 = assay: Growth inhibition of human HOP62 cells after 48 hrs by SRB assay; settings: HOP-62, 48 h; for TGI: read-out: pTGI (converted); method in brief: as §1
# BT-549 = assay: Growth inhibition of human BT549 cells after 48 hrs by SRB assay; settings: BT-549, 48 h; for TGI: read-out: pTGI (converted); method in brief: as §1
# IGROV-1 = assay: Growth inhibition of human IGROV1 cells after 48 hrs by SRB assay; settings: IGROV-1, 48 h; for TGI: read-out: pTGI (converted); method in brief: as §1
# CCRF-CEM = assay: Growth inhibition of human CCRF-CEM cells after 48 hrs by SRB assay; settings: for TGI: read-out: pTGI (converted); method in brief: as §1
# DU-145 = assay: Growth inhibition of human DU145 cells after 48 hrs by SRB assay; settings: DU-145, 48 h; for TGI: read-out: pTGI (converted); method in brief: as §1
# HL-60(TB) = assay: Growth inhibition of human HL-60(TB) cells after 48 hrs by SRB assay; settings: HL-60, 48 h; for TGI: read-out: pTGI (converted)
# Method in brief: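 NCI 60-cell-line screen: cells grown in RPMI1640 with 5% fetal calf serum and 2 mM L-glutamine, preincubated 24 h, then exposed to compound in DMSO at five concentrations (10^-4 to 10^-8 M) for 48 h continuous exposure. Growth estimated by sulforhodamine B protein assay; reported as pGI50 (-log molar concentration inhibiting net cell growth by 50%).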
# SF-295 = assay: Growth inhibition of human SF295 cells after 48 hrs by SRB assay; settings: SF-295, 48 h; for TGI: read-out: pTGI (converted); method in brief: as §1
structure (smiles),measurement,setting,value
COc1cc(C2=NNC(c3ccc(N(C)C)cc3)C2)cc(OC)c1OC (configuration not stated),GI50,NCI-H460,1260 nM
same,TGI,NCI-H460,6310 nM
same,GI50,SR,251 nM
same,TGI,SR,7940 nM
same,GI50,SF-539,501 nM
same,TGI,SF-539,3160 nM
same,GI50,SK-MEL-28,15800 nM
same,TGI,SK-MEL-28; read-out: pTGI (converted),> 100000 nM
same,GI50,NCI-H322M,12600 nM
same,TGI,NCI-H322M,> 100000 nM
same,GI50,MCF7,398 nM
same,TGI,MCF7,> 100000 nM
same,GI50,SK-OV-3,3980 nM
same,TGI,SK-OV-3,> 100000 nM
same,GI50,SK-MEL-5,2000 nM
same,TGI,SK-MEL-5,6310 nM
same,GI50,TK-10,10000 nM
same,TGI,TK-10,> 100000 nM
same,GI50,EKVX,2000 nM
same,TGI,EKVX,6310 nM
same,GI50,HCC 2998,1580 nM
same,TGI,HCC 2998,5010 nM
same,GI50,[1],2510 nM
same,TGI,[1],6310 nM
same,GI50,SK-MEL-2,3160 nM
same,TGI,SK-MEL-2,31600 nM
same,GI50,PC-3,794 nM
same,TGI,PC-3,> 100000 nM
same,GI50,HCT-15,2510 nM
same,TGI,HCT-15,> 100000 nM
same,GI50,M14,2510 nM
same,GI50,OVCAR-4,15800 nM
same,TGI,OVCAR-4,> 100000 nM
same,GI50,Malme-3M,7940 nM
same,TGI,Malme-3M,> 100000 nM
same,GI50,SNB-75,1000 nM
same,TGI,SNB-75,> 100000 nM
same,GI50,RXF 393,1260 nM
same,TGI,RXF 393; read-out: pTGI (converted),5010 nM
same,GI50,UACC-62,3980 nM
same,TGI,UACC-62,> 100000 nM
same,GI50,U-251,631 nM
same,TGI,U-251,> 100000 nM
same,GI50,UO-31,5010 nM
same,TGI,UO-31,50100 nM
same,GI50,OVCAR-3,6310 nM
same,TGI,OVCAR-3,> 100000 nM
same,GI50,NCI/ADR-RES,2000 nM
same,TGI,NCI/ADR-RES,> 100000 nM
same,GI50,[2],1580 nM
same,TGI,[2],12600 nM
same,GI50,786-0,2000 nM
same,TGI,786-0,> 100000 nM
same,GI50,CAKI-1,2510 nM
same,TGI,CAKI-1,> 100000 nM
same,GI50,OVCAR-8,3980 nM
same,TGI,OVCAR-8,> 100000 nM
same,GI50,HOP-62,1260 nM
same,TGI,HOP-62,> 100000 nM
same,GI50,BT-549,794 nM
same,TGI,BT-549,10000 nM
same,GI50,IGROV-1,501 nM
same,TGI,IGROV-1,3160 nM
same,GI50,CCRF-CEM,1580 nM
same,TGI,CCRF-CEM,6310 nM
same,GI50,DU-145,2000 nM
same,TGI,DU-145,5010 nM
same,GI50,HL-60(TB),1580 nM
same,TGI,HL-60(TB),5010 nM
same,GI50,SF-295,251 nM
same,TGI,SF-295,794 nM
CCN(CC)c1ccc(C2CC(c3cc(OC)c(OC)c(OC)c3)=NN2)cc1 (configuration not stated),GI50,NCI-H460,316 nM
same,TGI,NCI-H460,12600 nM
same,GI50,SR,251 nM
same,TGI,SR,1000 nM
same,GI50,SF-539,316 nM
same,TGI,SF-539,1260 nM
same,GI50,NCI-H322M,> 100000 nM
same,TGI,NCI-H322M,> 100000 nM
same,GI50,MCF7,158 nM
same,TGI,MCF7,1580 nM
same,GI50,SK-OV-3,501 nM
same,TGI,SK-OV-3,> 100000 nM
same,GI50,SK-MEL-5,794 nM
same,TGI,SK-MEL-5,3160 nM
same,GI50,TK-10,39800 nM
same,TGI,TK-10,> 100000 nM
same,GI50,EKVX,398 nM
same,TGI,EKVX,794 nM
same,GI50,HCC 2998,631 nM
same,TGI,HCC 2998,7940 nM
same,GI50,[1],251 nM
same,TGI,[1],631 nM
same,GI50,SK-MEL-2,1580 nM
same,TGI,SK-MEL-2,> 100000 nM
same,GI50,PC-3,316 nM
same,TGI,PC-3,63100 nM
same,GI50,HCT-15,631 nM
same,TGI,HCT-15,> 100000 nM
same,GI50,OVCAR-4,1000 nM
same,TGI,OVCAR-4,> 100000 nM
same,GI50,Malme-3M,20000 nM
same,TGI,Malme-3M,> 100000 nM
same,GI50,SNB-75,200 nM
same,TGI,SNB-75,631 nM
same,GI50,UACC-62,398 nM
same,TGI,UACC-62,50100 nM
same,GI50,U-251,398 nM
same,TGI,U-251,> 100000 nM
same,GI50,UO-31,794 nM
same,TGI,UO-31,> 100000 nM
same,GI50,OVCAR-3,398 nM
same,TGI,OVCAR-3,> 100000 nM
same,GI50,NCI/ADR-RES,501 nM
same,TGI,NCI/ADR-RES,> 100000 nM
same,GI50,[2],398 nM
same,TGI,[2],3980 nM
same,GI50,786-0,158 nM
same,TGI,786-0,501 nM
same,GI50,CAKI-1,200 nM
same,TGI,CAKI-1,794 nM
same,GI50,OVCAR-8,398 nM
same,TGI,OVCAR-8,7940 nM
same,GI50,HOP-62,316 nM
same,TGI,HOP-62,3980 nM
same,GI50,BT-549,398 nM
same,TGI,BT-549,5010 nM
same,GI50,IGROV-1,316 nM
same,TGI,IGROV-1,6310 nM
same,GI50,CCRF-CEM,200 nM
same,TGI,CCRF-CEM,631 nM
same,GI50,DU-145,398 nM
same,TGI,DU-145,1580 nM
same,GI50,HL-60(TB),251 nM
same,TGI,HL-60(TB),2000 nM
same,GI50,SF-295,100 nM
same,TGI,SF-295,316 nM
